Source: ChEMBL document CHEMBL3286203, “Reactive oxygen species (ROS) inducible DNA cross-linking agents and their effect on cancer cells and normal lymphocytes” (J Med Chem, 2014)

What was measured:
[1] = Drug level in deuterated phosphate buffer treated with 40 mM N,N-Bis(2-chloroethyl)-4-(4,4,5,5-tetramethyl-1,3,2-dioxaborolan-2-yl)aniline after 24 hrs by 1H-NMR analysis; assay type: physicochemical
Summary of the method: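 1H NMR of the boronate mustard (40 mM) held 24 h in deuterated potassium phosphate buffer (4.0 mM) with no H2O2. Solvent was 1.0 M deuterated potassium phosphate buffer/DMSO-d6/D2O = 2:450:48.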

[2] = Induction of [32P]-labeled 49-mer oligonucleotide duplex DNA 12 with GNC sequence at terminus (unknown origin) interstrand cross-linking at 1 mM after 16 hrs by PAGE
Summary of the method: (§1)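 32P-labelled 12a (1.0 μM) annealed with 1.5 equiv of 12b in 10 mM potassium phosphate pH 7 / 100 mM NaCl (65 °C for 3 min, then slow cooling). Duplex incubated with compound (final 1 μM–5 mM), with or without H2O2, in NaCl and potassium phosphate pH 8 at room temperature for 16 h. Quenched in formamide; 20% denaturing PAGE.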

[3] = Induction of [32P]-labeled 49-mer oligonucleotide duplex DNA 12 with GNC sequence at terminus (unknown origin) interstrand cross-linking at 50 uM after 16 hrs by PAGE in presence of H2O2; summary of the method: as §1
[4] = Ratio of induction of [32P]-labeled 49-mer oligonucleotide duplex DNA 12 with GNC sequence at terminus (unknown origin) interstrand cross-linking in presence of H2O2 to induction of [32P]-labeled 49-mer oligonucleotide duplex DNA 12 with GNC sequence at terminus (unknown origin) in absence of H2O2; summary of the method: as §1

| Structure (SMILES) | Drug metabolism [1] | Activity [2] [%] | Activity [3] [%] | Ratio [4] |
| --- | --- | --- | --- | --- |
| CC(C)(O)C(C)(C)O | metabolite_detected | – | – | – |
| CC1(C)OB(c2ccc(N(CCOS(C)(=O)=O)CCOS(C)(=O)=O)cc2)OC1(C)C | – | 22 | 3 | 3 |
